Only some compounds are listed: those with a hit (about 3.4% of all), similar ones and a draw of the others.
CHRM1 antagonist – human CHRM1 antagonism; P11229; AID 588852; CHO-K1 hM1, Fluo-8 calcium fluorescence, ACh EC80 antagonist; 360,000 compounds, 1.3% hits; inhibition, % at 3 µM;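 active means percent inhibition above its own plate's cutoff, namely the mean of that plate's compound wells plus 3 SD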;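 further: peak over basal fluorescence ratio during 140 s after agonist addition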
Target sequence (P11229 whole entry, looked up): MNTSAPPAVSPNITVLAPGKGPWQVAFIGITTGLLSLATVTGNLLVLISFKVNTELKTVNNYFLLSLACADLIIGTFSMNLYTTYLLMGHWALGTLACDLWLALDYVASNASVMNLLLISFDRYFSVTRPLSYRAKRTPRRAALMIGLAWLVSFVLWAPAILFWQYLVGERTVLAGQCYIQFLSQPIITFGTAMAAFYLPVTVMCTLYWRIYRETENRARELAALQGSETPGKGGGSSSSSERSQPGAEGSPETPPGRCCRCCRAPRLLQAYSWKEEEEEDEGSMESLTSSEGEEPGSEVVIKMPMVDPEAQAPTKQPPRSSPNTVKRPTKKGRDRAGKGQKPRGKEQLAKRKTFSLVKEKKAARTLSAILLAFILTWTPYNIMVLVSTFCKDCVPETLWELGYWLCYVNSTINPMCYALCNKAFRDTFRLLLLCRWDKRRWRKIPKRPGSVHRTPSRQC
M1 PAM – human CHRM1 positive allosteric modulation; AID 588819; CHO-K1 hM1, Fluo-8 calcium fluorescence, ACh EC20; 0% = ACh EC20, 100% = maximal ACh; 360,000 compounds, 0.088% hits; activation, % at 3 µM; in the data active means activation above about 19%, passing the limit was not always enough
TAAR1 antagonist – antagonists of human TAAR1. 360,000 compounds, 1.5% hits. AID 624466. CHO RD-HGA16 TAAR1, Fluo-8 calcium fluorescence, antagonist. Q96RJ0. inhibition, % at 3 µM;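 active means inhibition above a per-plate cutoff, the mean inhibition of test compounds on that plate plus 3 SD, cut at about 49% in these data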
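Test system – hTAAR1-expressing CHO RD-HGA16 cells, Gα16-coupled · Reagent – β-PEA at EC80 concentration, post-compound challenge · Compound dosing – 3 µM, single point · Timing – 140 s kinetic read after compound, 140 s after agonist · Detection – Fluo-8 intracellular calcium dye fluorescence, real-time kinetic reads · Control set – DMSO and EC80 PEA controls · Repeats – n of 1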
TAAR1 ag – human TAAR1 agonism. CHO RD-HGA16 TAAR1, Fluo-8 calcium fluorescence; vehicle wells 0%, saturating PEA agonist 100%. Q96RJ0. AID 624467. 360,000 compounds, 0.99% hits. activation, % at 3 µM;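 active means activation above the mean activation of all test compounds in the run plus 3 SD, cut at about 38% in these data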
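System: CHO-derived RD-HGA16 cells with stable Gα16 and human TAAR1 / Times: 17-24 h plating, Fluo-8 75 min 37 °C, 30 min RT / Technique: calcium-sensitive Fluo-8 signal, excitation 470-495, emission 515-575 nm / Measure: % activation relative to PEA EC100 response / Benchmarks: DMSO and PEA EC100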
CHRM1 agonist – activates human CHRM1 receptor. P11229. CHO-K1 hM1, Fluo-8 calcium fluorescence, agonist mode; 0% DMSO, 100% acetylcholine EC100. activation, % at 3 µM. 360,000 compounds, 0.33% hits. AID 588814;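 active means activation above the run's mean compound activation plus 3 SD, cut at about 16% in these data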;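 further: peak over basal fluorescence ratio within a 140 s kinetic read after compound addition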
Each line names hits and unclear results; the compound was inactive in the other large screens.

Clc1ccc(C2=CSC3=NCCN23)cc1Cl	CHRM1 antagonist 17
CC1(C)CC2(C)OC2C2(C1)N=NC(=Nc1ccccc1)O2 (stereo unspecified)	none (no result: TAAR1 antagonist, TAAR1 ag)
Nc1cccc(N2C(=O)c3cccc4c(N)ccc(c34)C2=O)c1	CHRM1 agonist 45
COc1ccccc1CNc1nc(NCc2ccccc2SC)c2sccc2n1	CHRM1 antagonist 37
COc1ccc(-n2c(-c3ccc(Br)cc3)c[n+]3c2CCc2ccccc2-3)cc1	CHRM1 antagonist 44
Cc1cc[n+](CC(=O)c2ccc(NC(=O)c3ccccc3)cc2)cc1	CHRM1 antagonist 32
O=C(CCC(=O)Nc1ccccc1)NNC(=O)c1cccs1	TAAR1 ag 39
Cc1cc(=O)oc2c3c(cc(OCC(=O)Nc4cccnc4)c12)OC(C)(C)CC3	none
CC1=[N+](C)N(c2ccccc2)C(=O)C1N=C/C=C/c1ccccc1 (stereo unspecified)	CHRM1 antagonist 99
COc1ccc(/C=C2\CN(Cc3ccccc3)C/C(=C\c3ccc(OC)cc3)C2=O)cc1	none
CSc1ccc(Cl)c(C(=O)N2CCN(c3ncccn3)CC2)c1	none
O=C(CSc1nc2ccc(N3CCOCC3)cc2c(=O)n1CCc1ccccc1)NCC1CCCO1 (stereo unspecified)	TAAR1 antagonist 52
COc1ccccc1Cc1c(-c2ccc(Cl)cc2)nc2ccc(C)cn12	none (no result: CHRM1 antagonist, M1 PAM, CHRM1 agonist)
COc1cc(/C=C/C(=O)/C=C(O)/C=C/c2ccc(O)c(OC)c2)ccc1O	TAAR1 antagonist 65, TAAR1 ag 44
CC(=O)c1ccc(OCC(O)Cn2nnc3ccccc32)cc1 (stereo unspecified)	none
COc1ccc(NC(=O)/C(C#N)=C/c2cc(C)n(-c3ccc(N4CCOCC4)c([N+](=O)[O-])c3)c2C)cc1	none
O=C(Nc1ccc(Cl)cc1)N[C@@H]1CC[C@H](CCNS(=O)(=O)c2ccccc2F)O[C@@H]1CO	none (no result: CHRM1 antagonist, M1 PAM, CHRM1 agonist)
COC(=O)[C@]12C[C@H](CC(=O)NCc3cccc4ccccc34)C(=O)N(Cc3ccc4c(c3)OCO4)C1=C[C@H](C(C)(C)C)O[C@@H]2C	none (no result: CHRM1 antagonist, M1 PAM, CHRM1 agonist)
CC1(C(=O)Nc2cnc3ccccc3c2)CCN1Cc1ccc(-c2ccccc2)o1 (stereo unspecified)	none
COC(=O)c1cnc(Nc2nc(C(N)Cc3ccc(OC)cc3)cs2)nc1C(F)(F)F (stereo unspecified)	TAAR1 ag 44.9
COc1ccc(CNC(=O)c2sc(=O)n(Cc3ccc(-c4ccccc4)cc3)c2C)cc1OC	TAAR1 antagonist 65.0
CN1CCN(C(=O)c2cc3c(c(-c4cccc(-c5cc6ccccc6o5)c4)n2)[C@@H](CCO)N(S(=O)C(C)(C)C)C3)CC1 (stereo partly specified)	none
COc1ccc(-n2nnnc2C(c2cc3ccccc3o2)N2CCN(C/C=C/c3ccccc3)CC2)cc1 (stereo unspecified)	CHRM1 antagonist 58
CN1CCC(Oc2ccccc2Sc2ccc(C(F)(F)F)cc2)CC1	CHRM1 antagonist 64
CCCCNC(=O)C[C@@H]1C[C@@]2(C(=O)OC)CC(C)(C)CC=C2N(Cc2ccc3c(c2)OCO3)C1=O	none (no result: CHRM1 antagonist, M1 PAM, CHRM1 agonist)
Cn1c(=O)n(CCc2ccccc2)c(=O)c2c1nc1n2CCN1Cc1ccco1	CHRM1 antagonist 32
Cc1ccccc1Sc1ccc(N)cn1	CHRM1 antagonist 59
CC(Sc1nc(N)cc(=O)[nH]1)C(=O)Nc1sc2c(c1C#N)CCCC2 (stereo unspecified)	none
Clc1ccc(N2O[C@H]3C=C[C@@H]2C3)nc1	none (no result: TAAR1 antagonist, TAAR1 ag)
COc1cccc(S(=O)(=O)NCc2ccc(C(=O)Nc3ccc(Cl)cc3)cc2)c1	none
COC(=O)[C@]12C[C@H](CC(=O)N3CCC(c4ccccc4)CC3)C(=O)N(Cc3ccc4c(c3)OCO4)C1=C[C@H](COCc1ccccc1)O[C@@H]2C	none (no result: CHRM1 antagonist, M1 PAM, CHRM1 agonist)
CN(C)C(CNC(=O)CCc1nc2cc(Cl)ccc2n(Cc2ccccc2)c1=O)c1ccccc1 (stereo unspecified)	CHRM1 antagonist 27
Cc1ccc(-c2ccc(CN3C(CC(C)C)C(=O)N(Cc4cn(CCC5OCCO5)nn4)CCS3(=O)=O)cc2)cc1 (stereo unspecified)	TAAR1 antagonist 55
CCC(=O)N1CCCC1(C)C(=O)NCc1ccc(SC)cc1 (stereo unspecified)	none
COc1ccc(NC(=O)COC(=O)c2cccc(S(=O)(=O)N(C)C)c2)cc1	none
COc1ccc(C(O)c2nc(-c3ccc(N(C)C)cc3)cs2)cc1 (stereo unspecified)	TAAR1 ag 49
O=[N+]([O-])c1ccc(NC(=S)NCCc2ccc(Cl)cc2)cc1	CHRM1 antagonist 35, TAAR1 antagonist 57
CN1C(=O)/C(=C/c2ccc(OCc3ccc(F)cc3)cc2)N(C)C1=S	none
Cc1ccccc1C(=O)N[C@H](C(=O)N1CCC[C@H]1C(=O)NCCc1ccccc1Cl)C1CCCCC1	none (no result: CHRM1 antagonist, M1 PAM, CHRM1 agonist)
COc1ccc(NC(=S)N(CCCN2CCCCC2)Cc2cccs2)cc1	CHRM1 antagonist 59
CCN(CC(=O)Nc1ccccc1OC)C(=O)c1ccc2[nH]c3c(c2c1)CC(C)CC3 (stereo unspecified)	TAAR1 antagonist 56
S=C(NCc1cccs1)Nc1cc(Cl)cc(Cl)c1	CHRM1 antagonist 43
CC(C)(C)CN1CCN(Cc2cc3ccccc3[nH]2)CC1CCO (stereo unspecified)	none
CS(=O)(=O)N1CCCC(c2nc(-c3ccc(S(=O)(=O)NCc4ccccc4)cc3)no2)C1 (stereo unspecified)	CHRM1 antagonist 36 (no result: TAAR1 antagonist, TAAR1 ag)
CCN(CC)S(=O)(=O)c1ccc(/C=C/C(=O)Nc2ccc(Br)cc2F)cc1	CHRM1 antagonist 31, TAAR1 antagonist 53
CNC(=O)C(=O)NCCc1ccc(Cl)cc1	M1 PAM 21
CCC(c1nnnn1-c1ccc2c(c1)OCCO2)N1CCN(c2ccccn2)CC1 (stereo unspecified)	none (no result: CHRM1 antagonist, M1 PAM, CHRM1 agonist)
O=C(N/N=C/c1ccncc1)c1cccc(S(=O)(=O)N2CCCC2)c1	none
Cc1ccccc1SCC(=O)OCC(=O)Nc1sccc1C(N)=O	TAAR1 antagonist 49.0
CCCCCCCCN1C(=O)[C@@H](CC(=O)NCCCOCCCC)C[C@@]2(C(=O)OC)C1=C[C@H](C(C)(C)C)O[C@@H]2C	none (no result: CHRM1 antagonist, M1 PAM, CHRM1 agonist)
CC(C)c1c(C(=O)N/N=C/c2ccco2)nnn1-c1nonc1N	TAAR1 ag 43
CC(C)(C)OC(=O)NCc1ccc(CNC(=O)c2[nH]cnc2C(=O)NC2CCN(C(=O)OC(C)(C)C)CC2)cc1	CHRM1 antagonist 34 (no result: TAAR1 antagonist, TAAR1 ag)
COc1ccc2c(COC(=O)CC3Sc4ccccc4NC3=O)cc(=O)oc2c1 (stereo unspecified)	TAAR1 antagonist 54
CC1(c2ccc(OC(F)F)cc2)NC(=O)N(CC(=O)NC2CCCCC2)C1=O (stereo unspecified)	none
COc1cccc(CNC(=O)[C@@H]2CCCN2C(=O)[C@H]2CCCCN2C(=O)c2c(F)cccc2F)c1	none (no result: CHRM1 antagonist, M1 PAM, CHRM1 agonist)
CN1CCN(C(c2cccc(Cl)c2)c2ccccc2Cl)CC1 (stereo unspecified)	CHRM1 antagonist 88
CC(=O)N1CCN(c2ccccc2NC(=O)c2ccc(C#N)cc2F)CC1	none
O=C(N[C@H](C(=O)N1CCC[C@H]1C(=O)NC1CCCC1)c1ccccc1)C1CC1	none (no result: CHRM1 antagonist, M1 PAM, CHRM1 agonist)
COc1ccc(/C=N/NC(=O)CCCOc2ccc(Cl)cc2Cl)cc1[N+](=O)[O-]	TAAR1 antagonist 49
CCOC(=O)C1C(=O)C=C(c2ccc(C)cc2)CC1c1ccccc1 (stereo unspecified)	none
Cc1cc(N2CCC(C)CC2)c(F)cc1[N+](=O)[O-]	none

Screening data from PubChem BioAssay.
